Only some compounds are listed: those with a hit (about 3.7% of all), similar ones and a draw of the others.
KCNK3 block – human KCNK3 channel inhibition, primary screen; CHO-KCNK3 thallium flux, FluxOR fluorescence; hits give low values; B-score at 10 µM; 0.84% of 340,000 active;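 active means B-score under library mean minus 4 SD, starting fluorescence ratio at most library mean plus 5 SD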;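 further: more negative B-score means stronger inhibition of thallium flux through KCNK3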
Kir21 block – Kir2.1 (mouse) channel inhibition | HEK293-Kir2.1, FluxOR thallium flux fluorescence; hits give low values | B-score at 10 µM | 0.85% of 310,000 active | AID 1672;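 active means fluorescence ratio B-score at or below minus 3 SD of library scores, with starting-brightness B-score within 2 SD, cut at about -4.2 in these data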;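 further: channel flux triggered by added potassium and thallium sulfate stimulus; B-score of peak minus minimum fluorescence over baseline after thallium stimulus; more negative B-score means stronger Kir2.1 block with less thallium influx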
Target sequence (P35561 whole entry, looked up): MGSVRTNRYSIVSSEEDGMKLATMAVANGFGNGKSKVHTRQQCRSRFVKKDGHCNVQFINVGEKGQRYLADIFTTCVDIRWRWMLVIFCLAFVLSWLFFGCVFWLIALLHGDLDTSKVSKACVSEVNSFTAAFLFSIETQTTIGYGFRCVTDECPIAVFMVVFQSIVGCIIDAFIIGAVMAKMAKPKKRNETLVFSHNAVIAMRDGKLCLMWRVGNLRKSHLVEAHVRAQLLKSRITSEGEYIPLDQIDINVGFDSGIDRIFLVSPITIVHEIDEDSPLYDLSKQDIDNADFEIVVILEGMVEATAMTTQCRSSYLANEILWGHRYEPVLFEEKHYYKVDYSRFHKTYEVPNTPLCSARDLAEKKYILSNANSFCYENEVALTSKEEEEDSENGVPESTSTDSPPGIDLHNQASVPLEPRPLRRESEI
KCNK9 block – blocks the human KCNK9 two-pore domain potassium channel; B-score at 10 µM; Q9NPC2; HEK293 KCNK9, FluxOR thallium flux fluorescence; hits give low values; 1.2% of 310,000 active;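 active means ratio B-score over 3 SD below the library mean, with starting fluorescence within 5 SD of its mean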;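 further: negative B-score means less thallium flux so channel inhibition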
KCNQ1 pot – potentiators or activators of human KCNQ1 potassium channel; P51787; CHO-K1 KCNQ1, thallium flux FluxOR fluorescence; hits give high values; B-score at 10 µM; 0.35% of 310,000 active; AID 2648;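 active means fluorescence ratio B-score, a plate-corrected score, at least three library SD, with initial intensity B-score within 5 SD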
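Assay system: stable KCNQ1 CHO-K1 line; medium: assay buffer, equal DMSO in all wells; timing: 90 min dye loading and 20 min compound exposure, both at room temperature; technique: kinetic FluxOR thallium fluorescence, 10-s 1-Hz baseline, 110-s post-stimulus read; read-out basis: B score of baseline-normalized fluorescence ratio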
hERG protect – compounds protecting human hERG from proarrhythmic drug block | Q12809 | CHO-hERG, FluxOR thallium flux, dofetilide IC70 present | activation (rescue from dofetilide block), less the hit threshold, % at 10 µM | 0.51% of 310,000 active | AID 1511;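 active means activation above the mean of controls blocked by dofetilide plus 5 SD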;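 further: thallium influx through hERG after potassium depolarization seen as dye fluorescence rise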
KCNQ1 block – human KCNQ1 channel inhibition. CHO-K1 KCNQ1, FluxOR thallium flux fluorescence; hits give high values. B-score at 10 µM. 1.3% of 310,000 active;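 active means compounds whose thallium flux B-score, printed positive for inhibition, exceeds three library SD while starting fluorescence stays within three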;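 further: channel opened by potassium depolarization with thallium stimulus after 20 min compound exposure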
Each line names hits and unclear results; the compound was inactive in the other large screens.

CCc1nc2c(c(=O)c3ccccc3n2C)c(=O)n1CCc1ccc(OC)cc1	KCNK9 block -12, KCNQ1 block 7 (no result: KCNK3 block)
CC(OC(=O)Cc1c[nH]c2ccccc12)C(=O)Nc1ccccc1[N+](=O)[O-] (configuration not stated)	Kir21 block -6.45
CC(OC(=O)CC1CCCC1)C(=O)Nc1ccc(Cl)cn1 (configuration not stated)	none
CCN(CC)C1CCN(C(=O)CCn2nnnc2CN2CCOCC2)C1 (configuration not stated)	none
COc1ccc(OC)c(CNc2ncc(-c3ccc(F)cc3)n2C)c1	none
CC(Oc1ccc(Cl)cc1)C(=O)N1CCCc2ccccc21 (configuration not stated)	Kir21 block -5.7
O=C(Nc1cccc(S(=O)(=O)N2CCCC2)c1)c1ccc2c(=O)n3c(nc2c1)CCCCC3	none
COc1cc(S(=O)(=O)NCC2COCCO2)ccc1-n1cnnn1 (configuration not stated)	hERG protect 5.8
Oc1ccccc1C1=NN(c2ccccc2)C(c2ccc(F)cc2)C1 (configuration not stated)	none
COc1ccc(C(=O)Nc2sc(C)c(-c3ccccc3)c2C#N)cc1OC	KCNK3 block -10.6, KCNQ1 block 6
COc1ccc(CCNc2oc(COc3ccccc3F)nc2C#N)cc1	none
C[C@H](c1ccccc1)n1nnc(COCc2ccccc2)c1C#CCOCc1ccccc1	none
O=C(NCCc1cccc(F)c1)/C(=C/c1cccnc1)NC(=O)c1ccccc1	none
Cc1nn(Cc2c(Cl)cccc2Cl)c(Cl)c1/C=N/NC(=O)c1cccnc1	none
NC(=S)n1[nH]c(-c2ccc([N+](=O)[O-])cc2)c(N=Nc2ccc(O)cc2)c1=O	none
CCOC(=O)c1cccc(NC(=O)c2ccc(-n3cnnn3)cc2)c1	none (no result: Kir21 block, KCNK9 block, KCNQ1 pot, hERG protect, KCNQ1 block)
CC(=O)Nc1ccc(NC(=O)[C@@H]2CCCN2S(=O)(=O)c2ccc3c(c2)OCCO3)cc1	none
COc1ccc(CCNc2nnc(Sc3nnnn3-c3ccccc3)s2)cc1OC	Kir21 block -4.47
COc1ccc(N=c2oc3cc(O)ccc3cc2C(=O)Nc2ccccn2)cc1OC	KCNK9 block -6.84, KCNQ1 block 9
O=[N+]([O-])/C(C(Cl)=C(Cl)Cl)=C(\Sc1ccccc1)N1CCCCC1	none
COc1ccccc1CNCC(O)(c1ccc(F)cc1)c1ccc(F)cc1	Kir21 block -5.92
O=C(CCN1CCN(C(=O)c2ccccc2)CC1)c1ccc(Br)cc1	none
CCc1cc(C(=O)Nc2nc(-c3ccccn3)cs2)sc1C	KCNK3 block -9.2 (no result: Kir21 block, KCNK9 block, KCNQ1 pot, hERG protect, KCNQ1 block)
Cc1nc(CS(=O)(=O)c2ccc(Cl)cc2)cc(Sc2ccc(Cl)cc2)n1	Kir21 block -4.79, KCNK9 block -6.58
Cc1cccc(NCc2nc(SCC(=O)Nc3ccccc3)n[nH]2)c1	none
CCOc1cc(NC(=S)N2CCC(C(N)=O)CC2)c(C(=O)OC)cc1OCC	hERG protect 11
CC1Oc2ccccc2N(CC(=O)N2CCCCCC2)C1=O (configuration not stated)	KCNQ1 pot 22
CCOc1ccc(N(CC(=O)NC(C(C)C)C(C)C)S(=O)(=O)c2ccc(OC)c(OC)c2)cc1	none
CC(=O)Nc1ccc(N=Nc2ccc(O)cc2)cc1	none
O=C(c1ccccc1Cl)N1CCN(Cc2ccc3c(c2)OCO3)CC1	KCNK9 block -7.01
CSCCC(NS(=O)(=O)c1cccc(C(F)(F)F)c1)C(=O)Nc1ccccc1N1CCCC1 (configuration not stated)	none
O=c1cc2c(nn1Cc1c(Cl)cccc1Cl)-c1ccccc1CC2	KCNQ1 pot 9
CCC(NC(=S)NCc1ccc(F)cc1)c1ccccc1 (configuration not stated)	Kir21 block -7.4
COc1ccc(S(=O)(=O)CCC(=O)N2c3ccccc3CC2C)cc1 (configuration not stated)	Kir21 block -4.6
CNC(=S)N1CCN(C(=O)c2ccco2)CC1	none
OC(CN1CCN(Cc2ccccc2)CC1)Cn1c2ccccc2c2ccccc21 (configuration not stated)	Kir21 block -4.4
CN(C)CCCNC(=O)/C(=C\c1ccc(-c2ccc(Br)cc2)o1)NC(=O)c1ccccc1	none
C=CCn1c(COc2ccc(Cl)cc2)nnc1SCc1ccc(C#N)cc1	hERG protect 4.8
O=C(Nc1ccncc1)c1cc(-c2cccc(Br)c2)nc2ccccc12	none
CCOC(=O)C1CCN(Cc2cccc(Oc3ccccc3)c2)CC1	Kir21 block -6.11
COc1cc2ncc(S(=O)(=O)c3ccccc3)c(N3CCC4(CC3)OCCO4)c2cc1OC	none
O=C(NCCCn1ccnc1)c1cc(S(=O)(=O)N2CCOCC2)c(Cl)cc1Cl	none
O=S(=O)(Nc1ccccc1N1CCCCC1)c1ccc(Cl)s1	KCNK9 block -7.4
O=C(Oc1c(Br)cc([N+](=O)[O-])cc1Br)c1cccnc1	KCNQ1 block 7
CCN(c1cccc(C)c1)S(=O)(=O)c1cc2c3c(c1)CCC(=O)N3CCC2	Kir21 block -5.8
C=CCN(C(=O)C1CSC2(C)CCC(=O)N12)c1nc(-c2ccccc2)cs1 (configuration not stated)	KCNQ1 block 6
O=C(Nc1cc([N+](=O)[O-])ccc1N1CCOCC1)c1ccco1	hERG protect 13.5
CC(=O)c1ccc(NC(=O)C(C)OC(=O)c2ccc(NS(=O)(=O)c3ccc(F)c(F)c3)cc2)cc1 (configuration not stated)	none
Cc1ccc(/C(O)=C/C(=O)C(=O)NNC(=O)C(O)(c2ccccc2)c2ccccc2)cc1	KCNQ1 pot 13
COc1ccc(CN(C)C(=O)CNC(=O)Cc2cccc3ccccc23)c(OC)c1OC	none
C=CCOc1ccc(/C=C/C(=O)N2CCCN(S(=O)(=O)c3c(C)noc3C)CC2)cc1	none (no result: Kir21 block, KCNK9 block, KCNQ1 pot, hERG protect, KCNQ1 block)
Cc1cc(C)c(C(=O)COC(=O)CCn2c(C)csc2=O)cc1C	Kir21 block -4.5
Cc1ccc2c(c1)N(C(=O)CCC(=O)NCc1ccccc1)CC(C)O2 (configuration not stated)	none
Cc1nc2ccc(NC(=O)c3ccc(Cl)c([N+](=O)[O-])c3)cc2s1	none
O=C(Nc1ccc2[nH]c(=S)sc2c1)c1ccccc1	KCNQ1 pot 12
Cc1nn(-c2ccccn2)c2c1C(c1ccccc1Cl)C1=C(N2)c2ccccc2C1=O (configuration not stated)	KCNK9 block -7
Cc1ccc(SC(C)C(=O)Nc2ccccc2-c2ccccc2)cc1 (configuration not stated)	Kir21 block -6.9
O=S(=O)(NCc1ccc(F)cc1)c1ccc(Br)cc1Br	none (no result: Kir21 block, KCNK9 block, KCNQ1 pot, hERG protect, KCNQ1 block)
COCCCNCCCOc1ccc(Cl)cc1Br	none
O=C1/C(=C/c2cccnc2)SC(=S)N1CCc1ccccc1	none
O=C(COC(=O)CNC(=O)c1ccc(Cl)cc1Cl)NC(=O)NC1CCCCC1	none
CC(=O)Nc1ccc(S(=O)(=O)N2CCCc3ccccc32)cc1	none
